The source of these data is the RNAGym collection of RNA variant scans (doi:10.1002/anie.201605470).

The chains are these.
B1: Osa-1-4 twister ribozyme (parent)
chain: CCGCCUAACACUGCCAAUGCCGGUCCCAAGCCCGGAUAAAAGUGGAGGGGGCGG

The variants in this series derive from B1. The series is described as follows: self-cleavage, relative activity (ratio to wild type); higher = more cleavage; co-transcriptional. The gist of the method: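 Values are relative activity: the fraction cleaved, normalised to wild type. A doped DNA template for a 54-nucleotide twister ribozyme from Oryza sativa had 97 % wild-type base and 1 % of each other base at the 48 positions downstream of the cleavage site. The RNA was transcribed in vitro for 2 h at 37 °C so that it could cleave itself co-transcriptionally, then sequenced deeply, with cleavage status scored from the presence or absence of upstream sequence in reads.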
With CCGCCUAACACGGGCAAUGCCGGUCCCAAGCCCGGAUAAAAGUGGAGGGGGCGG, the self-cleavage came out at 0.06.

Turning to CCGCCUAACACAGGCAAUGCCGGUCCCAAGCCCGGAUAAAAGUGGAGGGGGCGG, the self-cleavage is 0.09.

CCGCCUAACACCGGCAAUGCCGGUCCCAAGCCCGGAUAAAAGUGGAGGGGGCGG: the self-cleavage is 0.09.

With CCGCCUAACACUGGCAAUGCCGGUCCCAAGCCCGGAUAAAAGGGGAGGGGGCGG, the self-cleavage was found to be 0.06.

Take CCGCCUAACACUGGCAAUGCCGGUCCCAAGCCCGGAUAAAAGCGGAGGGGGCGG: the self-cleavage amounted to 0.07.

In the case of CCGCCUAACACUGGCAAUGCCGGUCCCAAGCCCGGAUAAAAGAGGAGGGGGCGG, the self-cleavage turned out to be 0.09.

Consider CCGCCUAACACUGGCAAUGCCGGUCCCAAGCCCGGAUAAAAGUGGAGUGGGCGG, for which the self-cleavage turned out to be 0.03.

In the case of CCGCCUAACACUGGCAAUGCCGGUCCCAAGCCCGGAUAAAAGUGGAGAGGGCGG, the self-cleavage turned out to be 0.03.

Regarding CCGCCUAACACUGGCAAUGCCGGUCCCAAGCCCGGAUAAAAGUGGAGCGGGCGG, the self-cleavage worked out at 0.04.

As to CCGCCUAACACUGGCAAUGCCGGUCCCAAGCCCGGAUAAAAGUGGAGGGGACGG, the self-cleavage was 0.08.

For CCGCCUAACACUGGCAAUGCCGGUCCCAAGCCCGGAUAAAAGUGGAGGGGCCGG, the self-cleavage came out at 0.04.

Regarding CCGCCUAACACUGGCAAUGCCGGUCCCAAGCCCGGAUAAAAGUGGAGGGGUCGG, the self-cleavage was 0.04.

Regarding CCGCCUAACACUGGCAAUGCCGGUCCCAAGCCCGGAUAAAAGUGGAGGCGGCGG, the self-cleavage amounted to 0.03.

Turning to CCGCCUAACACUGGCAAUGCCGGUCCCAAGCCCGGAUAAAAGUGGAGGAGGCGG, the self-cleavage amounted to 0.04.

For CCGCCUAACACUGGCAAUGCCGGUCCCAAGCCCGGAUAAAAGUGGAGGUGGCGG, the self-cleavage came to 0.03.

Turning to CCGCCUAACACUGGCAAUGCCGGUCCCAAGCCCGGAUAAAAGUGGACGGGGCGG, the self-cleavage was 0.04.

As to CCGCCUAACACUGGCAAUGCCGGUCCCAAGCCCGGAUAAAAGUGGAAGGGGCGG, the self-cleavage turned out to be 0.05.

As to CCGCCUAACACUGGCAAUGCCGGUCCCAAGCCCGGAUAAAAGUGGAUGGGGCGG, the self-cleavage was determined as 0.04.

For CCGCCUAACACUGGCAAUGCCGGUCCCAAGCCCGGAUAAAAGUGGAGGGGGCCG, the self-cleavage came to 0.04.

For the variant CCGCCUAACACUGGCAAUGCCGGUCCCAAGCCCGGAUAAAAGUGGAGGGGGCAG, the self-cleavage is 0.09.

As to CCGCCUAACACUGGCAAUGCCGGUCCCAAGCCCGGAUAAAAGUGGAGGGGGCUG, the self-cleavage was found to be 0.06.

On to CCGCCUAACACUGGCAAUGCCGGUCCCAAGCCCGGAUAAAAGUGGAGGGGGCGA, for which the self-cleavage amounted to 0.1.

For CCGCCUAACACUGGCAAUGCCGGUCCCAAGCCCGGAUAAAAGUGGAGGGGGCGC, the self-cleavage worked out at 0.06.

With CCGCCUAACACUGGCAAUGCCGGUCCCAAGCCCGGAUAAAAGUGGAGGGGGCGU, the self-cleavage amounted to 0.3.

With CCGCCUAAGACUGUCAAUGCCGGUCCCAAGCCCGGAUAAAAGUGGAGGGGGCGG, the self-cleavage turned out to be 0.2.

Regarding CCGCCUAAAACUGUCAAUGCCGGUCCCAAGCCCGGAUAAAAGUGGAGGGGGCGG, the self-cleavage is 0.12.

Regarding CCGCCUAAUACUGUCAAUGCCGGUCCCAAGCCCGGAUAAAAGUGGAGGGGGCGG, the self-cleavage stood at 0.41.

Turning to CCGCCUAACACUGGCAAUGCCGGUCCCAAGCCCGGAUAAAAAUGGAGGGGGCGG, the self-cleavage was found to be 0.09.

Turning to CCGCCUAACACUGGCAAUGCCGGUCCCAAGCCCGGAUAAAAUUGGAGGGGGCGG, the self-cleavage turned out to be 0.02.

As for CCGCCUAACACUGGCAAUGCCGGUCCCAAGCCCGGAUAAAACUGGAGGGGGCGG, the self-cleavage is 0.06.

Turning to CCGCCUAACACUGGCAAUGCCGGUCCCAAGCCCGGAUAAAAGUGAAGGGGGCGG, the self-cleavage worked out at 0.04.

As for CCGCCUAACACUGGCAAUGCCGGUCCCAAGCCCGGAUAAAAGUGUAGGGGGCGG, the self-cleavage came to 0.03.

Regarding CCGCCUAACACUGGCAAUGCCGGUCCCAAGCCCGGAUAAAAGUGCAGGGGGCGG, the self-cleavage is 0.03.

CCGCCUAACACUGGCAAUGCCGGUCCCAAGCCCGGAAAAAAGUGGAGGGGGCGG: the self-cleavage amounted to 0.27.

On to CCGCCUAACACUGGCAAUGCCGGUCCCAAGCCCGGAGAAAAGUGGAGGGGGCGG, for which the self-cleavage is 0.25.

On to CCGCCUAACACUGGCAAUGCCGGUCCCAAGCCCGGACAAAAGUGGAGGGGGCGG, for which the self-cleavage came to 0.19.

For the variant CCGCCUAACACUGGCAAUGCCGGUCCCAAGCCCGGAUAAAAGUGGAGGGUGCGG, the self-cleavage amounted to 0.1.

Take CCGCCUAACACUGGCAAUGCCGGUCCCAAGCCCGGAUAAAAGUGGAGGGAGCGG: the self-cleavage worked out at 0.13.

In the case of CCGCCUAACACUGGCAAUGCCGGUCCCAAGCCCGGAUAAAAGUGGAGGGCGCGG, the self-cleavage worked out at 0.08.

On to CCGCCUAACACUGGCAAUGCCGGCCCCAAGCCCGGAUAAAAGUGGAGGGGGCGG, for which the self-cleavage turned out to be 0.04.

On to CCGCCUAACACUGGCAAUGCCGGACCCAAGCCCGGAUAAAAGUGGAGGGGGCGG, for which the self-cleavage amounted to 0.04.

With CCGCCUAACACUGGCAAUGCCGGGCCCAAGCCCGGAUAAAAGUGGAGGGGGCGG, the self-cleavage turned out to be 0.02.

Turning to CCGCCUAACACUGGCAAUGCCGGUCCCAAGCCCGGAUAAAAGUAGAGGGGGCGG, the self-cleavage stood at 0.23.

Take CCGCCUAACACUGGCAAUGCCGGUCCCAAGCCCGGAUAAAAGUUGAGGGGGCGG: the self-cleavage stood at 0.08.

With CCGCCUAACACUGGCAAUGCCGGUCCCAAGCCCGGAUAAAAGUCGAGGGGGCGG, the self-cleavage stood at 0.07.

As to CCGCCUAACACUGUCAAUGCCGGUCCCAAGCCCGGAUAAAAGUGGAGGGGGCGG, the self-cleavage was found to be 0.63.

Consider CCGCCUAACACUGGCAAGGCCGGUCCCAAGCCCGGAUAAAAGUGGAGGGGGCGG, for which the self-cleavage came to 0.27.

In the case of CCGCCUAACACUGGCAAAGCCGGUCCCAAGCCCGGAUAAAAGUGGAGGGGGCGG, the self-cleavage is 0.16.

CCGCCUAACACUGGCAACGCCGGUCCCAAGCCCGGAUAAAAGUGGAGGGGGCGG: the self-cleavage is 0.15.
